Laboratory results reported in publication PMC2731475 (Journal of the American Chemical Society, 2009).
Read-outs that look alike come from different tables or passages of the source.

Tests used:
DNA1 = experiment: Fluorescence binding assay, DNA1; conditions: for Kd: DNA1, DNA hairpin with 5′AATT/3′TTAA
Procedure, shortened: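 The DNA hairpin was titrated into 1 μM test compound in 8 mM sodium phosphate pH 7.0, 185 mM NaCl, 1 mM EDTA. After 5 min incubation, fluorescence was read at ex 360/40 and em 460/40. Fraction bound/[nucleic acid] was plotted against fraction bound to obtain binding constants.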

mice = conditions: cited from earlier work
5′CUG/3′GUC = conditions: studies on 5′UTR of thymidylate synthetase mRNA; cited from earlier work
RNA1 = experiment: Fluorescence binding assay, RNA1
Procedure, shortened: (§1)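 RNA hairpins were annealed in 8 mM sodium phosphate pH 7.0, 185 mM NaCl, 1 mM EDTA at 60 °C for 1 min and slowly cooled. They were titrated into 1 μM test compound in the same buffer and read after 5 min as fluorescence (ex 360/40, em 460/40). Plots were fraction bound/[RNA] versus fraction bound, fitted to a large-ligand lattice-binding equation giving the microscopic dissociation constant.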

RNA2 = experiment: Fluorescence binding assay, RNA2; conditions: RNA2, single 5′CUG/3′GUC (DM1) motif
Procedure, shortened: as §1

RNA3 = experiment: Fluorescence binding assay, RNA3
Procedure, shortened: as §1

RNA4 = experiment: Fluorescence binding assay, RNA4
Procedure, shortened: as §1

RNA5 = experiment: Fluorescence binding assay, RNA5
Procedure, shortened: as §1

RNA6 = experiment: Fluorescence binding assay, RNA6
Procedure, shortened: as §1

RNA7 = experiment: Fluorescence binding assay, RNA7
Procedure, shortened: as §1

RNA8 = experiment: Fluorescence binding assay, RNA8
Procedure, shortened: as §1

RNA9 = experiment: Fluorescence binding assay, RNA9
Procedure, shortened: as §1

RNA10 = experiment: Fluorescence binding assay, RNA10
r(CUG)109 [1] = experiment: Fluorescence binding assay, r
Procedure, shortened: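 r(CUG)109, transcribed from BamHI-linearised plasmid and gel-purified, was annealed at 60 °C for 1 min in pH 7.0 phosphate/185 mM NaCl/EDTA buffer. It was titrated into test compound (1 μM; 5 μM for one monomeric ligand) and fluorescence read after 5 min. Data were fitted to a lattice-binding equation with N repeat units. Selectivity = Kd(herring sperm DNA)/Kd(r(CUG)109).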

herring sperm DNA = experiment: Fluorescence binding assay, herring sperm DNA
Procedure, shortened: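 Herring sperm DNA was annealed at 90 °C for 3 min in 8 mM sodium phosphate pH 7.0, 185 mM NaCl, 1 mM EDTA and slowly cooled. It was titrated into 1 μM test compound, and fluorescence (ex 360/40, em 460/40) was read after 5 min. Fraction bound/[DNA] versus fraction bound was fitted to a straight line for Kd.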

r(CUG)109-MBNL1 complex = experiment: r; format: biochemical
RNA11-MBNL1 complex = experiment: MBNL1-RNA11; format: biochemical
RNA12-MBNL1 complex = experiment: MBNL1-RNA12; format: biochemical
[2] = system: RNAs containing a 1×1 nucleotide CC internal loop; conditions: cited from earlier work
RNA12 [3] = experiment: Binding of MBNL1 to RNA12; conditions: MBNL1, RNA12 versus RNA11
RNA13 [4] = experiment: Binding of MBNL1 to RNA13; conditions: MBNL1, RNA13 versus RNA11
RNA14 [5] = experiment: Binding of MBNL1 to RNA14
RNA16 [6] = experiment: Binding of MBNL1 to RNA16; conditions: MBNL1, RNA16 versus RNA11
RNA17 = experiment: Binding of MBNL1 to RNA17
r(CUG)109 [7] = conditions: MBNL1 binding to r(CUG)109; cited from earlier work
RNA11 = conditions: MBNL1 binding to RNA11, gel retardation; cited from earlier work
RNA12 [8] = conditions: MBNL1 binding to RNA12, gel retardation; cited from earlier work
RNA13 [9] = conditions: MBNL1 binding to RNA13, gel retardation; cited from earlier work
RNA14 [10] = conditions: MBNL1 binding to RNA14, gel retardation; cited from earlier work
RNA15 = conditions: MBNL1 binding to RNA15, gel retardation; cited from earlier work
RNA16 [11] = conditions: MBNL1 binding to RNA16, gel retardation; cited from earlier work

Which results are given for `CN1CCN(c2ccc3[nH]c(-c4ccc5[nH]c(-c6ccc(O)cc6)nc5c4)nc3c2)CC1` [Compound 1, Hoechst 33258]?
Kd (DNA1): 280 nM; tolerability and toxicity in mice (mice): well tolerated by and non-toxic to mice; affinity for 5′CUG/3′GUC (5′CUG/3′GUC): nanomolar affinity

With `CN1CCN(c2ccc3nc(-c4ccc5nc(-c6cccc(OCCCC(=O)NCCCN=[N+]=[N-])c6)[nH]c5c4)[nH]c3c2)CC1` [Compound 2, meta-(N-(3-azidopropyl)-4-oxybutanamide)-Hoechst] as the molecule, how does the Kd (RNA1; RNA1, fully paired hairpin cassette) read?
Its Kd is 1700 ± 70 nM.

And the “Specificity to RNA2” value (RNA1; RNA1 versus RNA2)?
The value was 13.1.

What about the “binds RNA2 more tightly than RNA1” value (RNA1; RNA2 over RNA1) of the same molecule?
The value was 13 fold.

What about the Kd (RNA2) of the same molecule?
The Kd was 130 ± 25 nM.

And the “binds RNA2 more tightly than RNA3” value (RNA3; 5′CUG/3′GUC (RNA2) versus 5′CUC/3′GUG (RNA3))?
Its value is greater than 8 fold.

What about the Kd (RNA3; RNA3, 5′CUC/3′GUG) of the same molecule?
The Kd was 1050 ± 212 nM.

What about the “Specificity to RNA2” value (RNA3; RNA3 versus RNA2) of the same molecule?
The value was 8.0.

What about the Kd (RNA4; RNA4, 1×1 UU loop with AU closing pairs) of the same molecule?
The Kd was 370 ± 107 nM.

What about the “Specificity to RNA2” value (RNA4; RNA4 versus RNA2) of the same molecule?
The value was 2.8.

And the “weaker binding than to RNA2” value (RNA4; loop GC pairs (RNA2) changed to AU (RNA4))?
Its value is “Approximately 3 fold”.

What about the Kd (RNA5; RNA5, 1×1 UU loop with GU closing pairs) of the same molecule?
Its Kd is 810 ± 150 nM.

And the “Specificity to RNA2” value (RNA5; RNA5 versus RNA2)?
Its value is 6.2.

And the “weaker binding than to RNA2” value (RNA5; loop GC pairs (RNA2) changed to GU (RNA5))?
The value was roughly 6 fold.

And the Kd (RNA6; RNA6, 1×1 CC loop)?
Its Kd is 290 ± 50 nM.

What about the “Specificity to RNA2” value (RNA6; RNA6 versus RNA2) of the same molecule?
The value was 2.2.

What about the Kd (RNA7; RNA7, 1×1 CC loop) of the same molecule?
Its Kd is roughly 1000 nM.

And the “Specificity to RNA2” value (RNA7; RNA7 versus RNA2)?
The value was “∼7.7”.

And the Kd (RNA8; RNA8)?
Its Kd is 520 ± 18 nM.

What about the “Specificity to RNA2” value (RNA8; RNA8 versus RNA2) of the same molecule?
Its value is 4.0.

And the Kd (RNA9; RNA9, 1×1 AA loop (SCA3 motif))?
The Kd was 450 ± 100 nM.

What about the “Specificity to RNA2” value (RNA9; RNA9 versus RNA2) of the same molecule?
The value was 3.5.

What about the Kd (RNA10; RNA10, 1×1 AA loop) of the same molecule?
The Kd was 820 ± 160 nM.

And the “Specificity to RNA2” value (RNA10; RNA10 versus RNA2)?
The value was 6.3.

What about the Kd (DNA1) of the same molecule?
The Kd was 250 ± 63 nM.

And the “Specificity to RNA2” value (DNA1; DNA1 versus RNA2)?
Its value is 1.9.

What about the “specific for RNA2 over DNA1” value (DNA1; RNA2 over DNA1) of the same molecule?
Its value is roughly 2 fold.

What about the “specificity for r(CUG)109 versus herring sperm DNA” value (r(CUG)109 [1]) of the same molecule?
The value was 0.7 fold.

And the “Selectivity for r(CUG)109 over herring sperm DNA” value (r(CUG)109 [1]; Kd herring sperm DNA divided by Kd r(CUG)109)?
The value was 0.73.

What about the Kd (r(CUG)109 [1]; r(CUG)109 hairpin, 54 DM1 motifs) of the same molecule?
The Kd was 150 ± 25 nM.

What about the Kd (herring sperm DNA) of the same molecule?
The Kd was 110 ± 19 nM.

What about the IC50 (r(CUG)109-MBNL1 complex; 0.65 pmoles r(CUG)109 immobilized, 3.7 μM bulk yeast tRNA, 32 pmoles MBNL1) of the same molecule?
The IC50 was 110000 ± 20000 nM.

What about the “inhibition of the MBNL1-r(CUG)109 interaction” value (r(CUG)109-MBNL1 complex; in the presence of bulk yeast tRNA) of the same molecule?
Its value is no less than 95%.

And the IC50 (RNA11-MBNL1 complex; RNA 11, Condition A: 7.5 pmoles of MBNL1 per well)?
Its IC50 is 30200 ± 6800 nM.

What about the IC50 (RNA11-MBNL1 complex; RNA 11, Condition B: 2.0 pmoles of MBNL1 per well) of the same molecule?
Its IC50 is 38100 ± 6900 nM.

And the IC50 (RNA12-MBNL1 complex; RNA 12, Condition A: 7.5 pmoles of MBNL1 per well)?
The IC50 was 48400 ± 9900 nM.

What about the IC50 (RNA12-MBNL1 complex; RNA 12, Condition B: 2.0 pmoles of MBNL1 per well) of the same molecule?
Its IC50 is 21100 ± 500 nM.

For `N=C(N)c1ccc(-c2cc3ccc(C(=N)N)cc3[nH]2)cc1` [DAPI, 2-(4-amidinophenyl)-1H-indole-6-carboxamidine], which “affinity for RNAs containing a 1×1 nucleotide CC internal loop” value [2] is on record?
The value was “nanomolar affinities”.

Which “affinity for RNAs containing a 1×1 nucleotide CC internal loop” value [2] does the source give for `Cn1cc(NC(=O)c2cc(NC(=O)c3cc(NC=O)cn3C)cn2C)cc1C(=O)NCCC(=N)N` [distamycin] here?
Its value is “nanomolar affinities”.

B1: MBNL1: Muscleblind-like 1 protein, alternative splicing regulator that binds expanded rCUG repeats (protein, UniProt Q9NR56 1-388, looked up)
Muscleblind-like protein 1: MAVSVTPIRDTKWLTLEVCREFQRGTCSRPDTECKFAHPSKSCQVENGRVIACFDSLKGRCSRENCKYLHPPPHLKTQLEINGRNNLIQQKNMAMLAQQMQLANAMMPGAPLQPVPMFSVAPSLATNASAAAFNPYLGPVSPSLVPAEILPTAPMLVTGNPGVPVPAAAAAAAQKLMRTDRLEVCREYQRGNCNRGENDCRFAHPADSTMIDTNDNTVTVCMDYIKGRCSREKCKYFHPPAHLQAKIKAAQYQVNQAAAAQAAATAAAMTQSAVKSLKRPLEATFDLGIPQAVLPPLPKRPALEKTNGATAVFNTGIFQYQQALANMQLQQHTAFLPPVPMVHGATPATVSAATTSATSVPFAATATANQIPIISAEHLTSHKYVTQM
With B1 as the molecule, how does the “Specificity to DM1 RNA11” value (RNA12 [3]) read?
The value was 2.5.

What about the “weaker than the DM1-MBNL1 complex” value (RNA12 [3]) of the same molecule?
Its value is 2.5 fold.

What about the “Specificity to DM1 RNA11” value (RNA13 [4]) of the same molecule?
The value was 0.8.

And the “higher affinity than the DM1-MBNL1 complex” value (RNA14 [5]; MBNL1, DM2 RNA14)?
Its value is 2 fold.

And the “Specificity to DM1 RNA11” value (RNA14 [5]; MBNL1, RNA14 versus RNA11)?
The value was 0.5.

What about the “Specificity to DM1 RNA11” value (RNA16 [6]) of the same molecule?
The value was 3.7.

And the “Specificity to DM1 RNA11” value (RNA17; MBNL1, RNA17 versus RNA11)?
The value was greater than 4.

What about the Kd (RNA17; MBNL1 binding to fully paired RNA17) of the same molecule?
The Kd was greater than 1000 nM.

What about the Kd (r(CUG)109 [7]) of the same molecule?
Its Kd is 300 ± 93 nM.

And the Kd (RNA11)?
Its Kd is 250 ± 10 nM.

And the Kd (RNA12 [8])?
The Kd was 630 ± 70 nM.

What about the Kd (RNA13 [9]) of the same molecule?
The Kd was 200 ± 30 nM.

And the Kd (RNA14 [10])?
The Kd was 120 ± 40 nM.

And the Kd (RNA15)?
The Kd was greater than 2500 nM.

And the Kd (RNA16 [11])?
The Kd was 920 ± 150 nM.
